Test results reported in ChEMBL document CHEMBL1944562, “Design, synthesis of some new (2-aminothiazol-4-yl)methylester derivatives as possible antimicrobial and antitubercular agents” (2012).
Values after ≈ are worked out from the molar mass of the structure shown.

Key:
Assay type in all cases: functional
[1] = tested on: Mycolicibacterium smegmatis; test: Antitubercular activity against Mycobacterium smegmatis ATCC 19420 after 7 days by resazurin assay; conditions: ATCC 19420, 168 h
Outline: (§1)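 Middlebrook 7H9 broth with 10% OADC, culture adjusted to McFarland 2. 50 µL culture added to 150 µL fresh medium. Stocks at 2 mg/mL in DMF, tested first at 1, 10 and 100 µg/mL, then at 0.3125-5 µg/mL. DMF controls. After 7 days at 37 °C, 0.01% resazurin added. Blue-to-pink change read for MIC.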

[2] = tested on: Mycolicibacterium fortuitum; test: Antitubercular activity against Mycobacterium fortuitum ATCC 19542 after 7 days by resazurin assay; conditions: ATCC 19542, 168 h; outline: as §1
[3] = tested on: Mycobacterium tuberculosis; test: Antitubercular activity against Mycobacterium tuberculosis H37Rv assessed as growth inhibition after 7 days by resazurin assay
Outline: (§2)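 M. tuberculosis H37Rv ATCC 27294 grown in Middlebrook 7H9 broth with 10% OADC and adjusted to McFarland 2. Culture was diluted 1:4 into fresh medium. Compounds came from 2 mg/mL DMF stocks, screened first at 1, 10 and 100, then at 0.3125–5. DMF-only controls were included. After 7 days at 37 °C, 0.01% resazurin was added; a blue-to-pink change marked growth, and the MIC was read.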

Escherichia coli [4] = test: Antibacterial activity against Escherichia coli ATCC 25922 after 16 to 18 hrs by […]
Staphylococcus aureus [5] = test: Antibacterial activity against Staphylococcus aureus ATCC 25923 after 16 to 18 hrs by serial plate dilution method
Pseudomonas aeruginosa [6] = test: Antibacterial activity against Pseudomonas aeruginosa ATCC 27853 after 16 to 18 hrs by […]
Klebsiella pneumoniae [7] = test: Antibacterial activity against Klebsiella pneumoniae after 16 to 18 hrs by […]
Bacillus subtilis [8] = test: Antibacterial activity against Bacillus subtilis after 16 to 18 hrs by […]
Escherichia coli [9] = test: Antibacterial activity against Escherichia coli ATCC 25922 at MIC after 3 to 4 days
Outline: (§3)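 Agar well diffusion on seeded agar plates, 20 mL agar per dish, dried 1 h at 37 °C. Wells punched and loaded with test compound in DMSO at its MIC. DMSO-only control. Plates run in triplicate and kept 3-4 days at 37 °C. Inhibition zone diameter measured.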

Staphylococcus aureus [10] = test: Antibacterial activity against Staphylococcus aureus ATCC 25923 at […] after 3 to 4 days; outline: as §3
Pseudomonas aeruginosa [11] = test: Antibacterial activity against Pseudomonas aeruginosa ATCC 27853 at MIC after 3 to 4 days; outline: as §3
Klebsiella pneumoniae [12] = test: Antibacterial activity against Klebsiella pneumoniae at MIC after 3 to 4 days; outline: as §3
Bacillus subtilis [13] = test: Antibacterial activity against Bacillus subtilis at MIC after 3 to 4 days; outline: as §3
Aspergillus flavus [14] = test: Antifungal activity against Aspergillus flavus NCIM N0.524 after 3 to 4 days by serial plate dilution method
Aspergillus fumigatus [15] = test: Antifungal activity against Aspergillus fumigatus NCIM N0.902 after 3 to 4 days by serial plate dilution method
Talaromyces marneffei [16] = test: Antifungal activity against Penicillium marneffei after 3 to 4 days by serial plate dilution method
[17] = tested on: Trichophyton mentagrophytes; test: Antifungal activity against Trichophyton mentagrophytes after 3 to 4 days by serial plate dilution method
Candida albicans [18] = test: Antifungal activity against Candida albicans after 3 to 4 days by serial plate dilution method
Aspergillus flavus [19] = test: Antifungal activity against Aspergillus flavus NCIM N0.524 at MIC after 3 to 4 days
Outline: (§4)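 Fungal suspension made by transferring a loopful of culture to 3 mL saline and seeding agar plates, 20 mL agar per dish, dried 1 h at 37 °C. Punched wells loaded with test compound in DMSO at its MIC. DMSO-only control. Triplicate plates held 3-4 days at 37 °C. Inhibition zone diameter measured.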

Aspergillus fumigatus [20] = test: Antifungal activity against Aspergillus fumigatus NCIM N0.902 at MIC after 3 to 4 days; outline: as §4
Talaromyces marneffei [21] = test: Antifungal activity against Penicillium marneffei at MIC after 3 to 4 days; outline: as §4
[22] = tested on: Trichophyton mentagrophytes; test: Antifungal activity against Trichophyton mentagrophytes at MIC after 3 to 4 days; outline: as §4
Candida albicans [23] = test: Antifungal activity against Candida albicans at MIC after 3 to 4 days; outline: as §4
[24] = tested on: Mycobacterium tuberculosis; test: Antitubercular activity against Mycobacterium tuberculosis H37Rv after 7 days by resazurin assay; conditions: 168 h; outline: as §2

SMILES	MIC [1]	MIC [2]	growth inhibition (GI) [3]	MIC (Escherichia coli [4])	MIC (Staphylococcus aureus [5])	MIC (Pseudomonas aeruginosa [6])	MIC (Klebsiella pneumoniae [7])	MIC (Bacillus subtilis [8])	diameter of the inhibition zone (DIZ) (Escherichia coli [9])	diameter of the inhibition zone (DIZ) (Staphylococcus aureus [10])	diameter of the inhibition zone (DIZ) (Pseudomonas aeruginosa [11])	diameter of the inhibition zone (DIZ) (Klebsiella pneumoniae [12])	diameter of the inhibition zone (DIZ) (Bacillus subtilis [13])	MIC (Aspergillus flavus [14])	MIC (Aspergillus fumigatus [15])	MIC (Talaromyces marneffei [16])	MIC [17]	MIC (Candida albicans [18])	diameter of the inhibition zone (DIZ) (Aspergillus flavus [19])	diameter of the inhibition zone (DIZ) (Aspergillus fumigatus [20])	also measured
Nc1nc(COC(=O)C2(c3ccc(Cl)cc3)CC2)cs1	1 µg/mL (≈ 3.24 µM)	1.25 µg/mL (≈ 4.05 µM)	90%	6.25 µg/mL (≈ 20.2 µM)	12.5 µg/mL (≈ 40.5 µM)	12.5 µg/mL (≈ 40.5 µM)	6.25 µg/mL (≈ 20.2 µM)	12.5 µg/mL (≈ 40.5 µM)	16 mm	11 mm	11 mm	16 mm	11 mm	25 µg/mL (≈ 81 µM)	25 µg/mL (≈ 81 µM)	25 µg/mL (≈ 81 µM)	25 µg/mL (≈ 81 µM)	25 µg/mL (≈ 81 µM)	<10 mm	<10 mm	diameter of the inhibition zone (DIZ) (Talaromyces marneffei [21]): <10 mm; diameter of the inhibition zone (DIZ) [22]: <10 mm; diameter of the inhibition zone (DIZ) (Candida albicans [23]): <10 mm; MIC [24]: 1 µg/mL (≈ 3.24 µM)
Nc1nc(COC(=O)Cc2cccc(C(F)(F)F)c2)cs1	10 µg/mL (≈ 31.6 µM)	10 µg/mL (≈ 31.6 µM)	95%	6.25 µg/mL (≈ 19.8 µM)	6.25 µg/mL (≈ 19.8 µM)	6.25 µg/mL (≈ 19.8 µM)	12.5 µg/mL (≈ 39.5 µM)	6.25 µg/mL (≈ 19.8 µM)	16 mm	16 mm	16 mm	11 mm	16 mm	12.5 µg/mL (≈ 39.5 µM)	12.5 µg/mL (≈ 39.5 µM)	25 µg/mL (≈ 79 µM)	12.5 µg/mL (≈ 39.5 µM)	25 µg/mL (≈ 79 µM)	11 mm	11 mm	diameter of the inhibition zone (DIZ) (Talaromyces marneffei [21]): <10 mm; diameter of the inhibition zone (DIZ) [22]: 11 mm; diameter of the inhibition zone (DIZ) (Candida albicans [23]): <10 mm; MIC [24]: 0.625 µg/mL (≈ 1.98 µM)
Nc1nc(COC(=O)Cc2ccccc2OC(F)(F)F)cs1	> 100 µg/mL	> 100 µg/mL	<90%	12.5 µg/mL (≈ 37.6 µM)	12.5 µg/mL (≈ 37.6 µM)	25 µg/mL (≈ 75.2 µM)	25 µg/mL (≈ 75.2 µM)	12.5 µg/mL (≈ 37.6 µM)	11 mm	11 mm	<10 mm	<10 mm	11 mm	6.25 µg/mL (≈ 18.8 µM)	6.25 µg/mL (≈ 18.8 µM)	6.25 µg/mL (≈ 18.8 µM)	6.25 µg/mL (≈ 18.8 µM)	6.25 µg/mL (≈ 18.8 µM)	16 mm	16 mm	diameter of the inhibition zone (DIZ) (Talaromyces marneffei [21]): 16 mm; diameter of the inhibition zone (DIZ) [22]: 16 mm; diameter of the inhibition zone (DIZ) (Candida albicans [23]): 16 mm; MIC [24]: 5 µg/mL (≈ 15 µM)
Nc1nc(COC(=O)c2cc(F)cc(C(F)(F)F)c2)cs1	> 100 µg/mL	10 µg/mL (≈ 31.2 µM)	90%	25 µg/mL (≈ 78.1 µM)	12.5 µg/mL (≈ 39 µM)	12.5 µg/mL (≈ 39 µM)	25 µg/mL (≈ 78.1 µM)	12.5 µg/mL (≈ 39 µM)	<10 mm	11 mm	11 mm	<10 mm	11 mm	6.25 µg/mL (≈ 19.5 µM)	6.25 µg/mL (≈ 19.5 µM)	6.25 µg/mL (≈ 19.5 µM)	6.25 µg/mL (≈ 19.5 µM)	6.25 µg/mL (≈ 19.5 µM)	16 mm	16 mm	diameter of the inhibition zone (DIZ) (Talaromyces marneffei [21]): 16 mm; diameter of the inhibition zone (DIZ) [22]: 16 mm; diameter of the inhibition zone (DIZ) (Candida albicans [23]): 16 mm; MIC [24]: 1 µg/mL (≈ 3.12 µM)
N#CCCc1cccc(C(=O)OCc2csc(N)n2)c1	1 µg/mL (≈ 3.48 µM)	10 µg/mL (≈ 34.8 µM)	95%	6.25 µg/mL (≈ 21.8 µM)	6.25 µg/mL (≈ 21.8 µM)	6.25 µg/mL (≈ 21.8 µM)	12.5 µg/mL (≈ 43.5 µM)	6.25 µg/mL (≈ 21.8 µM)	16 mm	16 mm	16 mm	11 mm	16 mm	6.25 µg/mL (≈ 21.8 µM)	25 µg/mL (≈ 87 µM)	6.25 µg/mL (≈ 21.8 µM)	25 µg/mL (≈ 87 µM)	12.5 µg/mL (≈ 43.5 µM)	16 mm	<10 mm	diameter of the inhibition zone (DIZ) (Talaromyces marneffei [21]): 16 mm; diameter of the inhibition zone (DIZ) [22]: <10 mm; diameter of the inhibition zone (DIZ) (Candida albicans [23]): 11 mm; MIC [24]: 0.625 µg/mL (≈ 2.18 µM)
N#Cc1ccccc1C(=O)OCc1csc(N)n1	> 100 µg/mL	> 100 µg/mL	<90%	6.25 µg/mL (≈ 24.1 µM)	12.5 µg/mL (≈ 48.2 µM)	6.25 µg/mL (≈ 24.1 µM)	12.5 µg/mL (≈ 48.2 µM)	25 µg/mL (≈ 96.4 µM)	16 mm	11 mm	16 mm	11 mm	<10 mm	12.5 µg/mL (≈ 48.2 µM)	12.5 µg/mL (≈ 48.2 µM)	25 µg/mL (≈ 96.4 µM)	25 µg/mL (≈ 96.4 µM)	6.25 µg/mL (≈ 24.1 µM)	11 mm	11 mm	diameter of the inhibition zone (DIZ) (Talaromyces marneffei [21]): <10 mm; diameter of the inhibition zone (DIZ) [22]: <10 mm; diameter of the inhibition zone (DIZ) (Candida albicans [23]): 16 mm; MIC [24]: 5 µg/mL (≈ 19.3 µM)
